Rows were chosen to be rich in hits. Some 2% of all compounds tested hit in one or more screens of this group.
NR1D1 modulator: modulators of Rev-erb alpha DNA binding, primary screen, biochemical, FITC-DNA, fluorescence polarization, uHTS; Nuclear receptor subfamily 1 group D member 1 (Homo sapiens), P20393; actives 0.79% (n = 370,000); activity, % at 10 µM; AID 1259318, 2017; Rev-erbα–FITC-DNA binding, 90 min;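 active = activity above about 14%, limit read from the data; passing the limit was not always enough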;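 note: 0% = DMSO wells with 35 nM protein and 100% = DMSO wells with 750 nM protein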
Neddyl block: inhibitors of cullin neddylation, primary screen, biochemical, TR-FRET, uHTS, NAE and Ubc12. NEDD8-conjugating enzyme Ubc12 (Homo sapiens) + NEDD8-activating enzyme E1 regulatory …. actives 0.58% (n = 360,000). calls only at 25 µM; in the data active = inhibition above about 36%
NR2E3 ag-1: NR2E3 agonists in two-hybrid cells, primary screen, cell-based, luminescence, CHO-S, Gal4-NCOR/VP16-NR2E3; luciferase; inhibition of corepressor binding, % at 3.98 µM; actives 0.35% (n = 360,000); AID 602229, 2012;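 active = inhibition above the mean of all tested compounds plus 3 SD, cut at about 70% in these data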;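 note: 0% = DMSO with NR2E3 transfected cells and 100% = cells lacking NR2E3 construct; higher means lower luciferase signal from less NR2E3 corepressor binding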
Target sequence (Q9Y5X4 whole entry, looked up, the tested form may be a part): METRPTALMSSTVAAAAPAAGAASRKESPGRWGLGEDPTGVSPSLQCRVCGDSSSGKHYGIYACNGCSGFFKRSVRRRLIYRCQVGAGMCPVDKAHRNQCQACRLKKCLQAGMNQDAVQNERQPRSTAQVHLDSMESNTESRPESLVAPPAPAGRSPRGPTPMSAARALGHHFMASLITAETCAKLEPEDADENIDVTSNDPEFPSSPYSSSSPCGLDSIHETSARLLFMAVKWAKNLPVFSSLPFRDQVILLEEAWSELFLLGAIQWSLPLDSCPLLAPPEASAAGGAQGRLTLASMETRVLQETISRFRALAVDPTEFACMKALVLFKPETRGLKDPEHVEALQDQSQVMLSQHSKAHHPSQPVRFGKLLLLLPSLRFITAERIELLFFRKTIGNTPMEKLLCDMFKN
PG9 Ab binder: binders of HIV-1 gp120 antibody PG9, primary screen, biochemical, TR-FRET; actives 0.43% (n = 360,000); TR-FRET gp120-PG9 antibody binding; HIV-1 gp120 / PG9 antibody interaction; AID 624416, 2012; inhibition, % at 6.7 µM; in the data active = inhibition above about 8.5%
NR2E3 ag-2: inhibitors of NR2E3-RetCOR corepressor binding, primary screen, NR2E3 agonist project, biochemical, TR-FRET, GST-NR2E3, biotin-RetCOR; Photoreceptor-specific nuclear receptor (Homo sapiens), Q9Y5X4; 1536-well; inhibition of corepressor binding, % at 4.78 µM; actives 0.12% (n = 320,000); AID 2300, 2010;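 active = percent inhibition above the cutoff of mean plus 3 SD of all tested compounds, set per screening campaign, cut at about 20% in these data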;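 note: 0% = DMSO wells and 100% = biotin wells as full block of FRET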
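Assay system: NR2E3–RetCOR corepressor complex. Quantity: 1.35 nM GST-NR2E3. Buffer or medium: pH 7.5 Tris-based buffer. Reagent: biotinylated RetCOR corepressor at 7 nM final. Schedule: 5 h at 4 °C. Detection: TR-FRET, emission read at 617 and 671 nm. Replicates: one well per compound, singlicate testing.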
NR2E3 ag conf: NR2E3 agonist confirmation in cells, cell-based, luminescence, CHO-S two-hybrid | actives 51% (n = 2,300) | CHO-S mammalian two-hybrid NR2E3-NCOR, luciferase luminescence | shares compounds with NR2E3 ag-1 | AID 624378, 2012 | inhibition, % at 3.98 µM;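 active = average inhibition above a cutoff equal to the mean inhibition of all tested compounds plus one SD, cut at about 70% in these data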;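 note: 0% = DMSO in NR2E3 cells and 100% = DMSO in cells lacking NR2E3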
VP16 counter: GAL4-VP16 reporter modulators, confirmation, counter-screen for NR2E3 agonist project, cell-based, luminescence, CHO-S, high throughput; shares compounds with NR2E3 ag-1; CHO-S GAL4-VP16 luciferase reporter; inhibition, % at 3.98 µM; actives 29% (n = 2,300); AID 624379, 2012;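 active = mean inhibition above a cutoff equal to the average over all tested compounds plus one standard deviation, cut at about 70% in these data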;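 note: luciferase from a UAS reporter driven by GAL4-VP16 transactivation; 0% = DMSO with VP16-transfected cells and 100% = DMSO with cells lacking VP16; higher means less reporter light so more repression of VP16 activity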
* marks the source's active call; other numbers are inactive results.

For O=C(CCCN1C(=O)S/C(=C\C=C\c2ccccc2)C1=O)Nc1ccc(C(=O)O)cc1 the results were NR1D1 modulator -9, Neddyl block inactive, NR2E3 ag-1 54, PG9 Ab binder -1, NR2E3 ag-2 1, NR2E3 ag conf 8 and VP16 counter 58.
Cc1ccc(Cc2cnc(N3C(=N)SC(C)C3=O)s2)cc1 (centres undefined) was read as NR1D1 modulator -2, Neddyl block inactive, NR2E3 ag-1 102*, PG9 Ab binder 1, NR2E3 ag-2 -1, NR2E3 ag conf 101* and VP16 counter -3.
COc1ccc(S(=O)(=O)Nc2ccc3c(c2)C(=O)N([C@H](C)CO)C[C@H](C)[C@@H](CN(C)Cc2ccncc2)OCCCC[C@@H](C)O3)cc1 was read as NR1D1 modulator -3, Neddyl block inactive, NR2E3 ag-1 -36 and PG9 Ab binder -1.
Screening Cc1cccc(Cn2cc(COC(=O)NCC(C)C)nn2)c1 returned NR1D1 modulator -3.
For Cn1c(SCC(=O)Nc2ccccc2-c2ccccc2)nnc1-c1ccccc1 the results were NR1D1 modulator -6.
Cc1cc(NC(=O)Cc2ccccc2)c2ccccc2n1 was read as NR1D1 modulator 5, Neddyl block inactive, NR2E3 ag-1 64, PG9 Ab binder -1, NR2E3 ag-2 0, NR2E3 ag conf 87* and VP16 counter 69.
CC(NC(=O)c1ccc([N+](=O)[O-])o1)C1CC2CCC1C2 (centres undefined) was read as Neddyl block inactive and NR2E3 ag-1 39.
Screening CNc1ccc(-c2cccc(C#N)c2)cn1 returned NR1D1 modulator -3, NR2E3 ag-1 -86 and PG9 Ab binder 0.
For COc1cc(N)c(Br)cc1C(=O)O the results were NR1D1 modulator -8, Neddyl block inactive, NR2E3 ag-1 -2, PG9 Ab binder -1 and NR2E3 ag-2 -1.
Screening Cc1nc2ccccc2n1Cc1ccc(Cl)cc1 returned NR1D1 modulator -3, Neddyl block inactive, NR2E3 ag-1 92*, PG9 Ab binder 0, NR2E3 ag-2 4, NR2E3 ag conf 94* and VP16 counter 83*.
`CSc1nc2nccc(-c3ccc(-c4ccccc4)cc3)n2n1` gave NR1D1 modulator 10, NR2E3 ag-1 -80, PG9 Ab binder -2 and NR2E3 ag-2 4.
For COc1ccc(C)cc1NC(=O)NC1CC(=O)N(c2ccc3c(c2)OCCO3)C1 (centres undefined) the results were NR1D1 modulator 2, Neddyl block inactive, NR2E3 ag-1 72*, PG9 Ab binder 0, NR2E3 ag conf 78* and VP16 counter 11.
For Cc1cc(N2CCOCC2)n2ncc(-c3ccc(Cl)cc3)c2n1 the results were NR1D1 modulator 8, NR2E3 ag-1 12, PG9 Ab binder 1 and NR2E3 ag-2 -1.
For Cc1cc(C)c(C#N)c(SCc2nnc(-c3ccccc3)o2)n1 the results were NR1D1 modulator 1, Neddyl block inactive, NR2E3 ag-1 88*, PG9 Ab binder 0, NR2E3 ag-2 -3, NR2E3 ag conf 73* and VP16 counter 38.
`COc1cc(/C=N/NC(=O)c2sc(N)c(C#N)c2C)cc(Br)c1O` gave NR1D1 modulator 5, Neddyl block inactive, NR2E3 ag-1 60, PG9 Ab binder -8, NR2E3 ag-2 -2, NR2E3 ag conf 4 and VP16 counter -6.
`COc1cc2nc(Nc3ccc(C)c(C)c3)nc(N)c2cc1OC` gave NR1D1 modulator 5, Neddyl block inactive, NR2E3 ag-1 -14, PG9 Ab binder -1 and NR2E3 ag-2 1.
`Nc1nc2n(n1)C(c1ccccc1)CC(c1ccc(F)cc1)N2` (centres undefined) gave NR1D1 modulator -1, Neddyl block inactive, NR2E3 ag-1 -21, PG9 Ab binder -2 and NR2E3 ag-2 2.
Screening O=C(NCc1cccnc1)/C(=C\c1ccc(-c2ccc(Cl)c(Cl)c2)o1)S(=O)(=O)c1ccccc1 returned NR1D1 modulator -6, Neddyl block inactive, NR2E3 ag-1 92*, PG9 Ab binder -2, NR2E3 ag-2 1, NR2E3 ag conf 99* and VP16 counter 36.
`O=C(NCc1ccccn1)C1Nc2ccc(C(F)(F)F)cc2C2C=CCC12` (centres undefined) gave NR1D1 modulator -1, Neddyl block inactive, NR2E3 ag-1 97*, PG9 Ab binder 1, NR2E3 ag-2 2, NR2E3 ag conf -8 and VP16 counter 21.
Screening Cc1ccccc1Cn1nnc(C(=O)Nc2cccc(C)c2C)c1N returned NR1D1 modulator 5, Neddyl block inactive, NR2E3 ag-1 66, PG9 Ab binder 0, NR2E3 ag-2 4, NR2E3 ag conf 87* and VP16 counter 36.
For CN(CCOc1ccc(Cl)cc1)C(=O)c1cccc(S(=O)(=O)N2CCN(Cc3ccccc3)CC2)c1 the results were NR1D1 modulator -2, Neddyl block inactive, NR2E3 ag-1 84*, PG9 Ab binder 1, NR2E3 ag conf 92* and VP16 counter 74*.
Screening C(=N\n1cnnc1)/c1ccc(OCc2ccccc2)cc1 returned NR1D1 modulator 4, Neddyl block inactive, NR2E3 ag-1 -68, PG9 Ab binder -1 and NR2E3 ag-2 -3.
For CCN(CC)C(=O)C1=C(C)N(CCC2=CCCCC2)C(=O)C(CC(=O)NCCCCc2ccccc2)C1 (centres undefined) the results were NR1D1 modulator -1, Neddyl block inactive, NR2E3 ag-1 13 and PG9 Ab binder -1.
For Cc1cc(C)cc(C(=O)OCCN2CCN(C3CN(Cc4cn(Cc5ccccc5F)nn4)S(=O)(=O)C3)CC2)c1 (centres undefined) the results were NR1D1 modulator 0.
For CCCOc1ccc(F)cc1-c1cc(C(=O)NCc2ccc(C(F)(F)F)cc2)[nH]n1 the results were Neddyl block inactive, NR2E3 ag-1 52, NR2E3 ag conf 6 and VP16 counter 17.
For CC1=NN(c2ccccc2)C(=O)/C1=C/N(C)C the results were NR1D1 modulator 1, Neddyl block inactive, NR2E3 ag-1 -6, PG9 Ab binder 1 and NR2E3 ag-2 -2.
`COC(=O)c1sc(NC(=O)c2ccncc2)nc1C` gave NR1D1 modulator -4, Neddyl block inactive, NR2E3 ag-1 -28, PG9 Ab binder -1 and NR2E3 ag-2 3.
Screening CC(C)C[C@@H](CN1CCC[C@@H]1CN1C(=S)NC[C@@H]1Cc1ccc(O)cc1)N1C[C@H](Cc2ccccc2)N(CCc2ccccc2)C1=S returned Neddyl block inactive, NR2E3 ag-1 53, NR2E3 ag conf -3 and VP16 counter 25.
`Cc1c(C2Nc3ccccc3NC3=C2C(=O)CC(C)(C)C3)cnn1C` (centres undefined) gave NR1D1 modulator 7, Neddyl block inactive, NR2E3 ag-1 -30, PG9 Ab binder -1 and NR2E3 ag-2 1.
